The structures appear in SMILES notation.

The nature of the series: Toxicity liver stage against HepG2, at 10uM. It is filed as cell-based. On the set-up: test concentration 10 uM, cell line HepG2-A16-CD81EGFP. The note with it: human, HepG2-A16-CD81EGFP cells; read-out: INHIBITION
The gist of the method:
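Uninfected HepG2-A16-CD81EGFP cells, 3 × 10^3 per well, 1536-well, plated on prespotted compound at 10 μM final, parasite-free screening media added to match infected plates; puromycin 10 μM positive, DMSO 0.5% negative; run in parallel with 48 h PbLuc assay at 37 °C, 5% CO2; viability by CellTiter-Glo luminescence, normalized to controls.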
As to `CC(C)CNC(=O)c1ccc(NC(=O)NC2CC2)cc1Cl`, the cytotoxicity at 10 µM was determined as 2.56%. As for `Cc1cc(NC(=O)N2CCN(C)CC2C)n(C)n1` (configuration not stated), the cytotoxicity at 10 µM was determined as 9.92%.

As for `COc1cccc(N2CCN(Cc3ccc4[nH]ccc4c3)CC2=O)c1`, the cytotoxicity at 10 µM came to 4.59%. On to `COC(=O)c1cccn1C1CCN(C(=O)c2ccc(C)[nH]c2=O)CC1`, for which the cytotoxicity at 10 µM is -3.78%. `CS(=O)(=O)N1CC2(CCCN(C3COC3)C2)Cc2ccccc21` (configuration not stated): the cytotoxicity at 10 µM was 5.15%. Next, `Cc1ccc(CN2CCN(C3CCC3)CC2CCO)o1` (configuration not stated): -2.46%. Next, `COCCNS(=O)(=O)c1c(C)sc2ccccc12`: 1.11%; `O=C(CCc1ccccc1Br)N1CC(S(=O)(=O)C2CCCCC2)C1`: -1.36%. As for `CNC(=O)c1cn(C(C)(C)C)c2ncccc12`, the cytotoxicity at 10 µM was -7.85%. Consider `O=c1[nH]nc(CCCN2CCOCC2)n1-c1ccc(F)cc1F`, for which the cytotoxicity at 10 µM amounted to 4.54%. As to `OCc1ccccc1CNCC1CNc2ccnn2C1` (configuration not stated), the cytotoxicity at 10 µM was -11.9%. On to `CCOC1CC2(CCN(C(=O)COC)CC2)c2cc(F)ccc21` (configuration not stated), for which the cytotoxicity at 10 µM is -136%. With `COc1ccc2nnc(CCCC(=O)NCc3cccn3C)n2n1`, the cytotoxicity at 10 µM is 3.85%. As for `c1ccc(-c2noc(CCCN3CCCC3Cn3cccn3)n2)cc1` (configuration not stated), the cytotoxicity at 10 µM was -13%. For the compound `Cn1cc(CN2CCc3onc(C(=O)Nc4cccnc4)c3C2)cn1`, the cytotoxicity at 10 µM turned out to be 4.22%.

For the compound `CC(O)CN1CCN(C(=O)c2ccc(Cn3cccc3)cc2)CC1` (configuration not stated), the cytotoxicity at 10 µM was -5.75%. In the case of `CC(C)c1cc(C(=O)N2CCCC(Cn3cc(CO)nn3)C2)on1` (configuration not stated), the cytotoxicity at 10 µM is -6.27%. On to `COc1cc(CN2C[C@@H]3CNC(=O)[C@H](C)[C@@H]3C2)cc(OC)c1`, for which the cytotoxicity at 10 µM amounted to 0.405%. For the compound `c1ccc2oc(N3CCC(c4nncn4C4CC4)CC3)nc2c1`, the cytotoxicity at 10 µM came to 12.7%. Take `CCc1nc(C2CCCN2Cc2nc(Cc3ccccc3)no2)no1` (configuration not stated): the cytotoxicity at 10 µM worked out at 3.12%.

Take `CNC(=O)NC(=O)C(C)N1CCN(C2CCCC2)CC1` (configuration not stated): the cytotoxicity at 10 µM is -14%. For the compound `Cc1n[nH]c(C)c1CN1CC[C@@H]2[C@@H](CCC(=O)N2CCc2c[nH]cn2)C1`, the cytotoxicity at 10 µM was -3%.

For `CC(C)NC(=O)N1CCc2onc(C(=O)NCCN(C)C)c2C1`, the cytotoxicity at 10 µM was determined as 0.0529%. Consider `CCn1nc(C)c(NC(=O)CN(C)C(C)c2ccon2)c1C` (configuration not stated), for which the cytotoxicity at 10 µM was -147%. Turning to `COCCN1CCN(S(=O)(=O)c2ccccc2)Cc2cccnc21`, the cytotoxicity at 10 µM came out at 4.77%. Turning to `CCNc1ccnc(N2CCCC(CCOC)(C(=O)O)C2)n1` (configuration not stated), the cytotoxicity at 10 µM is 2.84%.

For `CN(C)CCN1C(=O)CCCC12CCCN(Cc1cccs1)C2` (configuration not stated), the cytotoxicity at 10 µM stood at 0.199%. For `Cc1cccc(CO[C@H]2CN(c3nnc(C)s3)[C@@H]3CCCO[C@H]23)n1`, the cytotoxicity at 10 µM was found to be 4.47%. `CC(=O)NCc1ccc(C(=O)N2CCCC2c2cnn(C)c2)cc1` (configuration not stated): the cytotoxicity at 10 µM was -13.5%. In the case of `CC(C)(CN1CCC(Cc2cccc(C(=O)O)c2)C1)N1CCOCC1` (configuration not stated), the cytotoxicity at 10 µM came out at 3.98%. Take `COCc1ccccc1C(=O)N1CCCC1Cn1nc(C)cc1C` (configuration not stated): the cytotoxicity at 10 µM was -3.98%. In the case of `CCCc1n[nH]c(C2CN(C(=O)c3cccc4cn[nH]c34)CCO2)n1` (configuration not stated) it was -4.81%; in that of `CN(C(=O)Cc1coc(-c2ccccc2)n1)C1(C#N)CCC1`, 6.41%. On to `Cc1ccccc1N1CCN(C(=O)c2cnc(C3CC3)nc2)C(C)C1` (configuration not stated), for which the cytotoxicity at 10 µM is 2.09%. Next, `CCc1cc(N2CCC(Nc3ccc(Cl)cn3)CC2)ncn1`: 49.1%; `O=C(c1cc2c(s1)CCOC2)N1CCCC1Cn1cccn1` (configuration not stated): -2.06%; `Cc1nccn1C1CCCN(C(=O)c2ccc3c(c2)CCC3)C1` (configuration not stated): -13.8%. Take `Cc1sc(C(=O)N(C)S(C)(=O)=O)cc1-c1ccc(F)cc1`: the cytotoxicity at 10 µM was 0.269%. On to `CCN(Cc1ccccc1)c1ncnc2c(C)nn(CC)c12`, for which the cytotoxicity at 10 µM was -2.48%. Regarding `COCC(O)CN(C)C(=O)NC1CCN(Cc2ccccn2)CC1` (configuration not stated), the cytotoxicity at 10 µM was -0.0353%. For the compound `Cc1nn(C)c2nc(N(CCN(C)C)CC3CCCO3)sc12` (configuration not stated), the cytotoxicity at 10 µM is -4.62%.

On to `Cc1nc(NCCC23CCCN2CCC3)cc(C2CCCNC2)n1` (configuration not stated), for which the cytotoxicity at 10 µM came out at 7.98%. As for `CCc1cc(NCCNC(=O)c2cccnc2)n2nc(C)c(C)c2n1`, the cytotoxicity at 10 µM is -3.05%. In the case of `CC(C)Nc1ncnc2c1CCN(Cc1nccn1C)CC2` it was 0.507%. Next, `CC(=O)N1Cc2ccccc2C[C@H]1C(=O)N(C)CCc1ccccn1`: -3.27%. With `O=C(NC1CC1)c1cc(C2CCCN(Cc3ccccn3)C2)no1` (configuration not stated), the cytotoxicity at 10 µM was -31.9%. As for `CCc1cnc(CCNC(C)CC(=O)Nc2cccc(C)c2C)s1` (configuration not stated), the cytotoxicity at 10 µM amounted to 6.69%.

As for `COc1ccc(C2CC(=O)NCc3nc(N(C)C)sc32)c(O)c1` (configuration not stated), the cytotoxicity at 10 µM stood at 3.3%. Regarding `CC(C)NC1CCc2c(ccc(=O)n2CCN2CCOCC2)C1` (configuration not stated), the cytotoxicity at 10 µM is 7.64%. In the case of `COCC1c2c(cnn2C)CCN1C(=O)c1cccn1C` (configuration not stated) it was -94.1%. `CC(C)OCCN(C)C(C)c1cccc(S(N)(=O)=O)c1` (configuration not stated): the cytotoxicity at 10 µM is -8.6%. Next, `c1cc(CCN2CCN(c3ccc4nncn4n3)CC2)ccn1`: 4.76%; `CCc1ccc(C(=O)NC2CCN(c3cnn(C)c3)C2=O)o1` (configuration not stated): -6.13%. For the compound `CN(C)C(C(=O)N1CCCC1)c1ccccc1F` (configuration not stated), the cytotoxicity at 10 µM amounted to 7.35%. `CCC(C(=O)N1CCN(C(=O)N2CCOCC2)CC1)n1cccn1` (configuration not stated): the cytotoxicity at 10 µM amounted to 2.35%. For `Cc1cc(C(=O)N2CC(O)CO2)c2ccc(C)c(C)c2n1` (configuration not stated), the cytotoxicity at 10 µM amounted to 11.3%. Regarding `CC1c2ncc(Cn3cncn3)n2CCN1C(=O)[C@H]1CCCO1` (some centres not stated), the cytotoxicity at 10 µM is -4.12%. For `O=C(c1cncc(N2CCC3(CCNCC3)CC2)n1)N1CCCC1`, the cytotoxicity at 10 µM is -14.6%. Turning to `CNC(=O)NCC(=O)N1CCCC1Cc1cccc(F)c1` (configuration not stated), the cytotoxicity at 10 µM was -2.59%. Consider `CSC(C)C(=O)N(C)C1CCN(c2ccc(Cl)cc2)CC1` (configuration not stated), for which the cytotoxicity at 10 µM came to 0.204%. Next, `Cn1ncnc1NS(=O)(=O)c1ccc(F)cc1`: 7.66%; `CNc1nc(CN2C[C@@H](NC(C)=O)[C@H](c3ccc(C)o3)C2)cs1`: -42.4%; `CC(C)(C)C(=O)NCCC(=O)NS(=O)(=O)c1cccc(C#N)c1`: 1.01%. Next, `CC(O)CN1CCC(CN(C)CC(=O)NC(C)C)CC1` (configuration not stated): -2.32%; `c1ccc(C2CCCN2Cc2nc(-c3cnccn3)no2)nc1` (configuration not stated): -0.5%. In the case of `Cc1ncc(-c2ccnc(N3CCC[C@@H]3CO)n2)c(-c2cccnc2)n1`, the cytotoxicity at 10 µM is -8.49%.

Regarding `Cc1csc(N2CCN(CC(=O)Nc3cc(C)nn3C)CC2C)n1` (configuration not stated), the cytotoxicity at 10 µM was -10.2%.

`Cc1cc(C)cc(C(=O)NCCCC2(C3OCCO3)CCOCC2)c1`: the cytotoxicity at 10 µM worked out at 9.4%. Next, `CC(NC(=O)NCCCn1cncn1)c1ccccc1F` (configuration not stated): -13.3%; `Cc1nn(-c2ccc(C(=O)O)cc2)c2c1C(c1ccsc1)SCC(=O)N2` (configuration not stated): 0.153%; `CNC(=O)COc1ccccc1CNC1CCc2nc(C)nn2C1` (configuration not stated): 6.56%. With `COC(C)(C)Cn1ccnc1-c1cccc(C(C)N(C)C)c1` (configuration not stated), the cytotoxicity at 10 µM is -3.59%.

The values are drawn from ChEMBL document CHEMBL4513216, “Probing the Open Global Health Chemical Diversity Library for Multistage-Active Starting Points for Next-Generation Antimalarials” (ACS Infect Dis, 2020).
